# Measured values from different studies.
# Lines come from different studies, so protocols differ.
# Phosphatidylserine lipase ABHD16A: Phosphatidylserine lipase ABHD16A (Homo sapiens, UniProt O95870)
SMILES,target,test,quantity,result
Oc1ccc(/C=C/c2cc(O)cc(O)c2)cc1,"Troponin C, slow skeletal and cardiac muscles (TNNC1, Human, UniProt P63316)","binding, NMR",Kd,240 µM
Nc1nccc(-c2cccc(-c3ccccc3)c2)n1,"Phosphatidylinositol 5-phosphate 4-kinase type-2 gamma (PIP4K2C, Homo sapiens, UniProt Q8TBX8)",binding,Kd,0.064 µM
CN1CCC[C@H]1c1cccnc1,"Urea transporter 1 (Slc14a1, Rattus norvegicus, UniProt P97689)","transporter uptake, inhibitor",IC50,~40 µM
CC(=O)CC(=O)C(=O)O,"4-hydroxy-tetrahydrodipicolinate synthase (dapA, Escherichia coli K-12, UniProt P0A6L2)","enzyme activity, inhibitor, absorbance",Ki,1.4 µM
CC(C)CCC[C@@H](C)[C@H]1CC[C@H]2[C@@H]3C[C@@H](n4cncc4CCN)[C@@]4(O)C[C@@H](O)CC[C@]4(C)[C@H]3CC[C@]12C,"Bifunctional epoxide hydrolase 2 (EPHX2, Homo sapiens, UniProt P34913)","enzyme activity, inhibitor",IC50,> 100 µM
NC(=O)CCCC/C=C1\C(=O)OC1CCCCCCCCCc1ccccc1 (stereo not drawn),Phosphatidylserine lipase ABHD16A,"enzyme activity, inhibitor",IC50,0.2 to 0.5 µM
c1c[nH]cn1,"Nitric oxide synthase, inducible (Nos2, Mus musculus, UniProt P29477)",binding,Kd,56 µM
CC(C)C[C@H](NC(=O)[C@H](Cc1ccccc1)NC(=O)[C@H](Cc1ccc(O)cc1)NC(=O)CNC(=O)[C@H](CCCCN)NC(=O)[C@H](CO)NC(=O)[C@H](CCC(N)=O)NC(=O)CNC(=O)[C@@H](NC(=O)[C@H](CO)NC(=O)[C@@H]1CCCN1C(=O)[C@H](CO)NC(=O)[C@H](CCC(N)=O)NC(=O)[C@H](Cc1ccc(O)cc1)NC(=O)[C@H](CCC(=O)O)NC(=O)[C@H](C)NC(=O)[C@H](CCCCN)NC(=O)[C@@H](N)Cc1ccccc1)C(C)C)C(=O)N[C@@H](Cc1ccccc1)C(=O)N[C@@H](CCCNC(=N)N)C(=O)N1CCC[C@H]1C(=O)N[C@@H](CCCNC(=N)N)C(=O)N[C@@H](CC(N)=O)C(N)=O,"Neuromedin-U receptor 1 (NMUR1, Homo sapiens, UniProt Q9HB89)","inositol phosphate, agonist",EC50,0.000447 µM
CC(C)[C@@H]1NC(=O)[C@@H]2CCCN2C(=O)[C@H](Cc2ccccc2)NC(=O)CSC[C@@H](C(=O)N[C@@H](Cc2ccc(O)cc2)C(N)=O)NC(=O)[C@H](Cc2c[nH]c3ccccc23)NC(=O)[C@H](CCCCN)NC(=O)[C@H](Cc2ccccc2)N(C)C(=O)[C@H](Cc2ccccc2)NC1=O,"Stimulator of interferon genes protein (STING1, Homo sapiens, UniProt Q86WV6, H232R)","binding, SPR",Kd,0.25 µM
CC(=O)SCCNC(=O)CCNC(=O)[C@H](O)C(C)(C)COP(=O)(O)OP(=O)(O)OC[C@H]1O[C@@H](n2cnc3c(N)ncnc32)[C@H](O)[C@@H]1OP(=O)(O)O,"CAB1 (Saccharomyces cerevisiae, UniProt Q04430)","enzyme activity, inhibitor",IC50,> 100 µM
CCCCCCCCCCCCCC1OC(=O)/C1=C\CCCCCS(N)(=O)=O (stereo not drawn),Phosphatidylserine lipase ABHD16A,"enzyme activity, inhibitor",IC50,0.5 to 1 µM
C[C@H]1CCC[C@H](O)CCC/C=C/c2cc(O)cc(O)c2C(=O)O1,"Estrogen receptor beta (ESR2, Homo sapiens, UniProt Q92731)","reporter gene, agonist, luciferase",EC50,0.00044 µM
